System: MS2 coat protein
Assay: apparent Kd, MS2 coat protein; higher = weaker binding; RNA-MaP array; FMN 200 µM where present
How it was run: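 The titrant was SNAP-549-labelled MS2 coat protein, run from 0.7 or 1.5 nM in doubling steps to 3 µM. It was applied to designs transcribed by stalled E. coli RNA polymerase on Illumina sequencing-chip clusters, without ligand first and then with constant ligand, in 100 mM Tris-HCl pH 7.5, 80 mM KCl, 4 mM MgCl2, BSA, DTT, yeast tRNA and Tween-20. The apparent Kd is the median of filtered per-cluster binding-curve fits, with green signal normalised to red-channel RNA signal and control-cluster median Fmax.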

[1] = designed as: ON switch for flavin mononucleotide, no ligand
[2] = ligand present: flavin mononucleotide, designed as: ON switch for flavin mononucleotide
[3] = designed as: OFF switch for flavin mononucleotide, no ligand
[4] = ligand present: flavin mononucleotide, designed as: OFF switch for flavin mononucleotide

Sequence | apparent Kd [1] [nM] | apparent Kd [2] [nM] | apparent Kd [3] [nM] | apparent Kd [4] [nM]
CUGUACAUAUCAGGAUAUCUAUUUCCUACAUGAGGAUCACCCAUGUAGGUGAUCACCCAAGUAAAGGAGAAGGGAUAUGUAUAG | 66.4 | 23.7 |  | 
GUCAGCUCGUCAGGAUAUACAUGAUAGAUCGAUUAAUUAAUUAAUUUAACAUGAGGAUCACCCAUGUAGAAGGGACGAGCUGAC |  |  | 80.1 | 71.9
AAUAACAGAGGAUAUACUAUUUUAUGUAUUUAUUAUUUUGAACAUGAGGAUCACCCAUGUAGAAGGCUGAUUAA |  |  | 29.6 | 27.2
AUUAUUUAUAGUUAUUUUUAUUUUACAGAAGGUGAAUUAUUUACAUGAGGAUCACCCAUGUUCUUCAAGGAUAUGUUGUUAUAC | 49.4 | 22.1 |  | 
AAGCGACAUGAGGAUCACCCAUGUAGCAGGGUCAGAGGAUAUUUGAGCUUGGUGAGGGUUAAAGAAGGUUGAAAUC | 25.2 | 33.1 |  | 
GCAUUGAUAACAGGAUAUAUGAGUCCUACAUGAGGAUCACCCAUGUAGGUGAUCAGCCGUGAUUAGUAGAAGGGUUAUCAAUGC | 13 | 5.99 |  | 
AACAGCUCGUCAGGAUAUACGUCACUGCGUCAGCAGUGUGGUAAGAUCACAUGAGGAUCACCCAUGUAGAAGGGACGAGCUGAU |  |  | 14.3 | 267
GUAGGCGACCAGAAGGGUGACAUGAGGAUCACCCAUGUAGAUGUGUUCCCGCUUGGGAGCCGUCCACAGGAUAUGGUUGCUUAG | 66.5 | 42.5 |  | 
CGAUGUUAUGCAGGAUAUCUCUCUUGUUUGAGGAGAGAAGGGCAUAGGGAGACAUACGCCUUAUUACAUGAGGAUCACCCAUGU |  |  | 8.83 | 8
UUUCCGCGAGGAUAUGCGGGUUGUGCUUUUCAUUUUUUAUAACAUGAGGAUCACCCAUGUAGAAGGUGCUUCUU |  |  | 186 | 166
CAGGUAGACUGAGGAUAUACACAAAACAGCUAGUCUAUCUAGCUGCUCACAUGAGGAUCACCCAUGUAGAAGGCAGUCUGCCUG |  |  | 18.4 | 37.8
UGCUGUGUCAGAGGAUAUACACCUAUAAUCCAUUGCAAAUAGCGAUGGACAUGAGGAUCACCCAUGUAGAAGGCUGUCACAGCA |  |  | 214 | 647
GGUCCAUCAUGAGGAUAUGGCACCUUAUUGGUGCCAGAAGGCAUGUCUAUAGACAUGAGGAUCACCCAUGUAAUAAAGUGGACC | 922 | 49.3 |  | 
UAGAUGGGAGGAUAUACAUAGAUACAGAUUCAUGUAGUGCUACAUGAGGAUCACCCAUGUAGAAGGCCCGUCUU |  |  | 33 | 355
CUCUGCCGGCAGGAUAUUAGGUUACGAUGACGUUGAGAAGGGCUGACAUGAGGAUCACCCAUGUAGGGCUCCAU |  |  | 18.8 | 24.5
GGGCCGGUGGAGAAGGAGCUUGCAAAACGCAUGCUAGGAUAUCCACAUGAGGAUCACCCAUGUGGGAAUAUCUGGUUUUCACAG |  |  | 4.09 | 4.79
UAUUUUUAUGUAAGGAUAUGGGUUUGGUUGCGGGCUUAGAAGGUACAUGAGGAUCACCCAUGUAUUUUGUGCGU |  |  | 16.9 | 18.3
CCUGCACAUGAGGAUCACCCAUGUCAGGAUAUCUCGCCGUGUGGAGCAACACGGUAUAAGAGAAGGGACACGGG |  |  | 28.7 | 25.7
AUUCAGUCAGGAUAUCGUUAAUUUAAUUGUUUGUUUUAGUUCGAGAAGGGACAUGAGGAUCACCCAUGUACUUA |  |  | 25.9 | 27.3
CCAGCGUAUGUGAGGAUAUGCUGGUCCUUGGAUCAGCAGAAGGCACAUGAGGAUCACCCAUGUGGAAUCGUUGG |  |  | 23.5 | 92.1
AAGCCCUGAGGAUAUCUCAUCUCGCACAUGAGGAUCACCCAUGUUCUUCUCUGGGUUUCGAGAGAAGGCAGGCCUC |  |  | 954 | 641
UGGUACUAGAGAGGAUAUGGGAAGAUACAUGAGGAUCACCCAUGUUUAAGAAUGCCGAGAGGCAACUAGAAGGCCCUAGUACCU | 490 | 31.5 |  | 
UUAGAUUAUUGAGGAUAUGGAUCUUAUUAUUAACCAGAAGGCAAACUCAACAUGAGGAUCACCCAUGUAUAAAGGGUAUUAGUU |  |  | 89.5 | 83.4
GAUUCACAUGAGGAUCACCCAUGUGAGGAUAUCUAGGUGCGGAGGCUAAGGCCUCCAGAGAGAAGGCACAUGGC |  |  | 27.3 | 41.3

Sequence | apparent Kd [1] [nM] | apparent Kd [2] [nM] | apparent Kd [3] [nM] | apparent Kd [4] [nM]
CCAUGGUGGGCAGGAUAUCGUCCAGCUUGCGGACGAGAAGGGCCAGAACAUGAGGAUCACCCAUGUGAAAGGCGGGUUGUCCAA |  |  | 21.6 | 103
ACAUACUCUCGAGGAUAUCGUAUAAUUAUUAAACGAGAAGGCGAUUGUUUAUUUCUAAUACACGACAUGAGGAUCACCCAUGUA | 27.1 | 25.4 |  | 
GUCGUGUGAGGAUAUCUGAUGUCUAACUUCGGUUAGACAUCAGAGAAGGCACAUGAGGAUCACCCAUGUCCGAC |  |  | 195 | 298
CCCUAGGUAGGAUAUACUUGGGCUCGGCUGAUGUGCUUAAAACAUGAGGAUCACCCAUGUAGAAGGACUAAGGC |  |  | 15.3 | 12.9
GGUUGGCGAGGAUAUACAUGAGGAUCACCCAUGUGGUCCUGAGGCUGAUCAAGCCUAUGUAGAAGGCGCAAAUC |  |  | 215 | 38.1
UUAGAUUAUUGAGGAUAUGGAUAUUUUUAUUAACCAGAAGGCAAACUCAACAUGAGGAUCACCCAUGUAUAAAGGGUAUUAGUU |  |  | 95.6 | 92.7
GUCAGCUCGUGAGGAUAUACAACACUGCUUCGGCAGUGUAUUAAGAUCACAUGAGGAUCACCCAUGUAGAAGGCACGAGCUGUU |  |  | 13.8 | 305
UAUUAGCUAGGAUAUACAUGAGGAUCACCCAUGUCACGGGUCAACUUGUCCUAUGCGUGUAGAAGGAGCGACCC |  |  | 17.7 | 21.7
AUGAGGUUAGGAUAUACAUGAGGAUCACCCAUGUUGAAGGGUUAGGUAGGCGGAGCUGGUAGAAGGAACGGAGC |  |  | 57.3 | 36.9
GCCAACGCAUGAGGAUAUGCUCCCGUUUCGGGAGCAGAAGGCAUGUCAUAAGACAUGAGGAUCACCCAUGUAGUUAAGAUGGCA | 474 | 20.1 |  | 
GGCGGACAUGAGGAUCACCCAUGUAAGGAUAUUAGGCGAUCGUCGAAAGACGAUAGCCUGAGAAGGUACGCGCC |  |  | 14.7 | 17.2
AGCGGAGACAUGAGGAUCACCCAUGUCAGUGCCGGCGAUACCAGAAGGCCCGGCGGGCCUCGGCGGGAGGAUAUGGGUUCAACA | 51.8 | 14.9 |  | 
GCGAUAUUGUAAGGAUAUACUCUGUGAUGAAGAGUAGAAGGUACUUACAUGAGGAUCACCCAUGUUUAACGAGAUACUAAUCGC | 16.6 | 13.1 |  | 
GUAGCAUAAUCAGGAUAUUCAGAGAAUAGAUAGACAUGAGGAUCACCCAUGUGGCGAAAGCCUAGGGAGAAGGGAUAAUGCUAC | 190 | 32.5 |  | 
GCGUUCUUGUAGAAGGUACAUACAAUAUCUUUUUAACACAUGACACAUGAGGAUCACCCAUGUUGUAAGGAUAUACAUGAACGC | 6.8 | 6.91 |  | 
CGAACUCCGUAGAAGGGUGACAUGAGGAUCACCCAUGUGCGAGCGGAGGGAGUCAGCGGCUCGCCACAGGAUAUACGGAGCACG | 49.4 | 107 |  | 
UACAUGUAAGGAUAUGUAAAAUCAAAACAAGAACGAUAAAGACAGAAGGUACAUGAGGAUCACCCAUGUGUCCC |  |  | 20.5 | 21.4
UCAUUUCUGUAAGGAUAUUUAAACAUGACGAUACAUGAGGAUCACCCAUGUAAAGAAGGUACAAAUACAUAUAAUGCAAUGUUC |  |  | 7.55 | 7.39
UGCGUACAAGCGGACAUGAGGAUCACCCAUGUAUUGUUAUGCGAGGAUAUCGGGAAGCAGGAUUCCGAGAAGGUGCGGUGAGCC | 19.2 | 17.7 |  | 
AGAGUGUCAGGAUAUCCUGCUGUGCGGAAUCUGUAUUCACGGGAGAAGGGACAUGAGGAUCACCCAUGUUUGAG |  |  | 18.9 | 28.1
UAUAUAUAGUAAGGAUAUGUAUUUAUUUUACAAACAGAAGGUACUGACAUGAGGAUCACCCAUGUUUUAGUGUGGGCAUGUAGA |  |  | 61.1 | 76.1
UAUAUAAUAUUUCACAUGAGGAUCACCCAUGUACAUGGGAUAGAGGAUAUACAAAUAUUAGUGGUGUAGAAGGUUAAUAUAUAU |  |  | 158 | 101
UUUUAACAUGAGGAUCACCCAUGUGAGGAUAUCGAAAUUUAUAUUAAUAUUUUUAAAUCGAGAAGGCACAUUUU |  |  | 121 | 109
GGAAAUCAUGUAGGAUAUGCAUGGCGACGCUACGCAGAAGGACAUGAGGAUCACCCAUGUUAUAGCGUCCGAGAAAGGAUGCAA |  |  | 34.5 | 53.4
